Laboratory results reported in ChEMBL document CHEMBL2040755, “Diverse combinatorial design, synthesis and in vitro evaluation of new HEPT analogues as potential non-nucleoside HIV-1 reverse transcription inhibitors” (Eur J Med Chem, 2012).
In brackets after ≈: the same amount, converted by molar mass.

Tests used:
[1] = test system: Human immunodeficiency virus 1; assay: Antiviral activity against HIV1 NL4-3 infected in human MT4 cells assessed as inhibition of virus-induced cytopathic effect after 5 days; format: functional, organism-based; conditions: Human immunodeficiency virus 1, NL4-3, MT4, 120 h
In short: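 HIV-1 NL4-3 titered in MT-4 cells after acute infection. Infected cells were exposed to various concentrations of compound and grown 5 days. Protection from virus-induced cytopathic effect was read as viable cell number by tetrazolium (MTT) colorimetry, giving EC50.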

[2] = Cytotoxicity against human MT4 cells after 5 days by MTT assay; format: cell-based
In short: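 Uninfected MT-4 cells exposed to various compound concentrations and allowed to proliferate 5 days. Viable cells quantified by tetrazolium-based colorimetric (MTT) method to give CC50.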

[3] = Selectivity index, ratio of CC50 for human MT4 cells to EC50 for HIV1 NL4-3; format: toxicity, cell-based; conditions: read-out: Ratio CC50/EC50
In short: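 SI taken as CC50 in uninfected MT-4 cells over EC50 against HIV-1 NL4-3. Both came from parallel 5-day MTT viability read-outs, in mock-infected and in infected cells exposed to various compound concentrations.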

[4] = test system: Human immunodeficiency virus 1; assay: Ratio of HEPT EC50 to compound EC50 for HIV1 NL4-3; format: functional

SMILES	EC50 [1]	CC50 at 120 h [2]	selectivity ratio [3]	Ratio EC50 [4]
Cc1ccc(C)c(Cn2c(Sc3cccc(N)c3)c(C)c(=O)[nH]c2=O)c1	5.2 µM	> 25 µg/mL	> 13	–
Cc1cn([C@H]2C[C@H](N=[N+]=[N-])[C@@H](CO)O2)c(=O)[nH]c1=O [ZIDOVUDINE]	0.004 µM	> 1 µg/mL	> 1000	–
Cc1c(Sc2c(Cl)cccc2Cl)n(COCC[Si](C)(C)C)c(=O)[nH]c1=O	> 21.3 µM	9.2 µg/mL (≈ 21.2 µM)	–	–
Cc1c(Sc2cccc(N)c2)n(COCC[Si](C)(C)C)c(=O)[nH]c1=O	1.15 µM	> 25 µg/mL	> 57	–
Cc1ccc(C)c(Cn2c(Sc3ccccc3)c(C)c(=O)[nH]c2=O)c1	3.57 µM	> 25 µg/mL	> 20	–
Cc1ccnc2c1NC(=O)c1cccnc1N2C1CC1 [NEVIRAPINE]	–	> 5 µg/mL	–	–
Cc1c(Sc2cccc(Cl)c2)n(COCCO)c(=O)[nH]c1=O	1.2 µM	> 25 µg/mL	> 60	–
CCOCn1c(Sc2c(Cl)cccc2Cl)c(C)c(=O)[nH]c1=O	4.7 µM	> 25 µg/mL	> 15	–
Cc1ccc(C)c(Cn2c(Sc3c(Cl)cccc3Cl)c(C)c(=O)[nH]c2=O)c1	> 59 µM	> 25 µg/mL	–	–
CCOCn1c(Sc2cccc(Cl)c2)c(C)c(=O)[nH]c1=O	0.046 µM	> 25 µg/mL	> 1670	67
CCOCn1c(Sc2cccc(Cl)c2)cc(=O)[nH]c1=O	> 80 µM	> 25 µg/mL	–	–
Cc1c(Sc2ccccc2)n(COCCO)c(=O)[nH]c1=O [HEPT]	3.28 µM	> 25 µg/mL	> 25	–
Cc1c(Sc2cccc(Cl)c2)n(COCC[Si](C)(C)C)c(=O)[nH]c1=O	> 24.9 µM	9.9 µg/mL (≈ 24.8 µM)	–	–
CCOCn1c(Sc2cccc(Cl)c2)c(C)c(=S)[nH]c1=O	> 4.96 µM	1.7 µg/mL (≈ 4.96 µM)	–	–
CCOCn1c(Sc2c(Cl)cccc2Cl)cc(=O)[nH]c1=O	> 72 µM	> 25 µg/mL	–	–
O=C1Nc2ccc(Cl)cc2[C@@](C#CC2CC2)(C(F)(F)F)O1 [EFAVIRENZ]	–	> 1 µg/mL	–	–

SMILES	EC50 [1]	CC50 at 120 h [2]	selectivity ratio [3]	Ratio EC50 [4]
Cc1ccc(C)c(Cn2c(Sc3cccc(Cl)c3)c(C)c(=O)[nH]c2=O)c1	0.868 µM	13.6 µg/mL (≈ 35.2 µM)	> 40	–
CCOCn1c(Sc2ccccc2)c(C)c(=S)[nH]c1=O	1.9 µM	2.38 µg/mL (≈ 7.72 µM)	> 4	–
Cc1ccc(C)c(Cn2c(Sc3cccc(Cl)c3)cc(=O)[nH]c2=O)c1	> 67 µM	> 25 µg/mL	–	–
Cc1ccc(C)c(Cn2c(Sc3c(Cl)cccc3Cl)cc(=O)[nH]c2=O)c1	> 61 µM	> 25 µg/mL	–	–
C[Si](C)(C)CCOCn1c(Sc2cccc(Cl)c2)cc(=O)[nH]c1=O	> 30 µM	11.6 µg/mL (≈ 30.1 µM)	–	–
C[Si](C)(C)CCOCn1c(Sc2cccc(N)c2)cc(=O)[nH]c1=O	> 68 µM	> 25 µg/mL	–	–
C[Si](C)(C)CCOCn1c(Sc2c(Cl)cccc2Cl)cc(=O)[nH]c1=O	> 25.2 µM	10.6 µg/mL (≈ 25.3 µM)	–	–
Cc1ccc(C)c(Cn2c(Sc3ccccc3)cc(=O)[nH]c2=O)c1	> 74 µM	> 25 µg/mL	–	–
Cc1ccc(C)c(Cn2c(Sc3cccc(N)c3)cc(=O)[nH]c2=O)c1	> 71 µM	> 25 µg/mL	–	–
CCOCn1c(Sc2ccccc2)c(C)c(=O)[nH]c1=O	0.086 µM	> 25 µg/mL	> 1000	38
CCOCn1c(Sc2cccc(N)c2)cc(=O)[nH]c1=O	> 85 µM	> 25 µg/mL	–	–
C[Si](C)(C)CCOCn1c(Sc2ccccc2)cc(=O)[nH]c1=O	> 71 µM	> 25 µg/mL	–	–
Cc1c(Sc2ccccc2)n(COCC[Si](C)(C)C)c(=O)[nH]c1=O	> 27.3 µM	9.9 µg/mL (≈ 27.2 µM)	–	–
CCOCn1c(Sc2ccccc2)cc(=O)[nH]c1=O	> 90 µM	> 25 µg/mL	–	–
CCOCn1c(Sc2cccc(N)c2)c(C)c(=O)[nH]c1=O	1.3 µM	> 25 µg/mL	> 63	–
